Experimental data as given in PMC6430907 (Journal of Veterinary Internal Medicine, 2019).

System: dogs with compensated CHF caused by MMVD
Assay: Urine output
Assay type: in vivo, dog
How it was run: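 Crossover design in 7 male dogs with ACVIM stage C CHF from MMVD, treated in fixed order with a 2-week washout. Baseline UOP was measured at the end of a 1-h control period. […] UOP was log-transformed and analysed by linear mixed modelling (REML, least square differences).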

## NS(=O)(=O)c1cc(C(=O)O)c(NCc2ccco2)cc1Cl [FRUS, furosemide]
1 hour after treatment, median of 7 dogs
  increase in median UOP compared to baseline at maximal effect: 1246%
BNP 5 μg/kg SC, FRUS 2 mg/kg SC, or both, 1, 2, 3 hours, 7 dogs
  change in urine output (UOP) from baseline: increased significantly
Furosemide 2 mg/kg SC with or without BNP 5 μg/kg SC
  time after treatment of maximal effect on UOP: 1 h
